This is an account of results in ChEMBL document CHEMBL3797162, “Synthesis and inhibitory evaluation of 3-linked imipramines for the exploration of the S2 site of the human serotonin transporter” (Bioorg Med Chem, 2016).

What all share (format): cell-based
Test [1] deals with Sodium-dependent serotonin transporter (Homo sapiens, UniProt P31645, W103A). The test can be described thus: Inhibition of human SERT W103A mutant expressed in HEK293 MSR cells assessed as [3H]-5-HT uptake preincubated for 30 mins followed addition of [3H]-5HT and compound for 10 mins by micro-scintillation counter. An outline of the steps: (§1)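 Cells were transiently transfected (Lipofectamine 2000, 0.2 µg DNA per cm²) and used after 48–60 h. Cells were washed in PBS with Ca/Mg (pH 7.4) and preincubated 30 min with a dilution series. 50–100 nM [3H]5-HT plus inhibitor was then added for 10 min at room temperature.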
Sequence of Sodium-dependent serotonin transporter (Homo sapiens, UniProt P31645, W103A) (P31645 whole entry W103A): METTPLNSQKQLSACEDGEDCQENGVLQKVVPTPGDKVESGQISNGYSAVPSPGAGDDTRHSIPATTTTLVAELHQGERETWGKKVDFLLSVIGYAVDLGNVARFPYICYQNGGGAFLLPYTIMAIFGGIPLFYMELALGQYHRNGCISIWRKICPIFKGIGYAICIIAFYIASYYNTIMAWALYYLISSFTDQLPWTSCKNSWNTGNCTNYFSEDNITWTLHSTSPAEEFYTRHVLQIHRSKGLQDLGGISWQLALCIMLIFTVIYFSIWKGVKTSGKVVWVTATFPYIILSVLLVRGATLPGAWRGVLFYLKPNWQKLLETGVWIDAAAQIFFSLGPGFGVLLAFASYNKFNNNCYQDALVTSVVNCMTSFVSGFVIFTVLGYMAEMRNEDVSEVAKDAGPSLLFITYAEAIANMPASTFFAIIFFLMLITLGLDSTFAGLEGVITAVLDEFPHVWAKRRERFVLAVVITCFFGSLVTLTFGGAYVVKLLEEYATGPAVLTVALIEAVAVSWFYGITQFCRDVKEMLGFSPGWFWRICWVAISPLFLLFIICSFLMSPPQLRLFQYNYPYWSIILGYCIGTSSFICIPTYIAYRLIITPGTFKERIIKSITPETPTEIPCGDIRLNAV

Test [2] deals with Sodium-dependent serotonin transporter (Homo sapiens, UniProt P31645). As to the kind of experiment: Inhibition of wild-type human SERT expressed in HEK293 MSR cells assessed as [3H]-5-HT uptake preincubated for 30 mins followed addition of [3H]-5HT and compound for 10 mins by micro-scintillation counter. Summed up:
as §1

Test [3] addresses Sodium-dependent serotonin transporter (Homo sapiens, UniProt P31645, I179C). As to the kind of experiment: Inhibition of human SERT I179C mutant expressed in HEK293 MSR cells assessed as [3H]-5-HT uptake preincubated for 30 mins followed addition of [3H]-5HT and compound for 10 mins by micro-scintillation counter. Summed up:
as §1

Test [4] deals with Sodium-dependent serotonin transporter (Homo sapiens, UniProt P31645, I172M). As to the kind of experiment: Inhibition of human SERT I172M mutant expressed in HEK293 MSR cells assessed as [3H]-5-HT uptake preincubated for 30 mins followed addition of [3H]-5HT and compound for 10 mins by micro-scintillation counter. An outline of the steps: as §1
Sequence of Sodium-dependent serotonin transporter (Homo sapiens, UniProt P31645, I172M) (P31645 whole entry I172M): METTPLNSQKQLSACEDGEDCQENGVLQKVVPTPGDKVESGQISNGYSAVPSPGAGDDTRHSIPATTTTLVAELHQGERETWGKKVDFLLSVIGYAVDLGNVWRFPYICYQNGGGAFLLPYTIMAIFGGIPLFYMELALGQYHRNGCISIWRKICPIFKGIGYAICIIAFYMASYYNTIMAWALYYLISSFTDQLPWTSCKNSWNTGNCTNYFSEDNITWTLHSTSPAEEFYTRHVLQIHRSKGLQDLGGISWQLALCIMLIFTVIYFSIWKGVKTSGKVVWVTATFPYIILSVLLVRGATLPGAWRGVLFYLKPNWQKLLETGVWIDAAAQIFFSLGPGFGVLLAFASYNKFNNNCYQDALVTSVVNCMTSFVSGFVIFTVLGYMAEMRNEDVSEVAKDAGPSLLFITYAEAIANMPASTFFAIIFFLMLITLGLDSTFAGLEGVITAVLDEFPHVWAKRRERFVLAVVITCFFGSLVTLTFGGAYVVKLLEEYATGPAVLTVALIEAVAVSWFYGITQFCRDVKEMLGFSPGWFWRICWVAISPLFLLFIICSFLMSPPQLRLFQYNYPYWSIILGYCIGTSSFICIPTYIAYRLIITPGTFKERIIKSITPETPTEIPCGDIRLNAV

Sequence of Sodium-dependent serotonin transporter (Homo sapiens, UniProt P31645, I179C) (P31645 whole entry I179C): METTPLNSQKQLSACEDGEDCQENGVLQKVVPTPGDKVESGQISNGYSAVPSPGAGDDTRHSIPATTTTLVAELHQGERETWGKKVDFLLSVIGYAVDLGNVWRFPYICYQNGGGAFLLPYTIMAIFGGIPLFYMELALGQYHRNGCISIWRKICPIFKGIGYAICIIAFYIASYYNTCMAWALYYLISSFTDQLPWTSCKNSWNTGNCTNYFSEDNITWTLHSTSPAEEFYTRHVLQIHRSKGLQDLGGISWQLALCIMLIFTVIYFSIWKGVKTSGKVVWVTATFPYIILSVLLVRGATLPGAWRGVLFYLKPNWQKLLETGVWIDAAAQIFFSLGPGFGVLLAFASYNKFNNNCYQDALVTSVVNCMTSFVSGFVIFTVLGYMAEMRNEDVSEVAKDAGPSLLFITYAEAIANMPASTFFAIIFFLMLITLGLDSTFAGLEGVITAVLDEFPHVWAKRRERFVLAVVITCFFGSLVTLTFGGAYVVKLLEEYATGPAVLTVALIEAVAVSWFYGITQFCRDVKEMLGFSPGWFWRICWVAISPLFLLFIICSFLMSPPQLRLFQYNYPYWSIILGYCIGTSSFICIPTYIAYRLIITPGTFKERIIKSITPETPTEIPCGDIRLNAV
Sequence of Sodium-dependent serotonin transporter (Homo sapiens, UniProt P31645) (P31645 whole entry): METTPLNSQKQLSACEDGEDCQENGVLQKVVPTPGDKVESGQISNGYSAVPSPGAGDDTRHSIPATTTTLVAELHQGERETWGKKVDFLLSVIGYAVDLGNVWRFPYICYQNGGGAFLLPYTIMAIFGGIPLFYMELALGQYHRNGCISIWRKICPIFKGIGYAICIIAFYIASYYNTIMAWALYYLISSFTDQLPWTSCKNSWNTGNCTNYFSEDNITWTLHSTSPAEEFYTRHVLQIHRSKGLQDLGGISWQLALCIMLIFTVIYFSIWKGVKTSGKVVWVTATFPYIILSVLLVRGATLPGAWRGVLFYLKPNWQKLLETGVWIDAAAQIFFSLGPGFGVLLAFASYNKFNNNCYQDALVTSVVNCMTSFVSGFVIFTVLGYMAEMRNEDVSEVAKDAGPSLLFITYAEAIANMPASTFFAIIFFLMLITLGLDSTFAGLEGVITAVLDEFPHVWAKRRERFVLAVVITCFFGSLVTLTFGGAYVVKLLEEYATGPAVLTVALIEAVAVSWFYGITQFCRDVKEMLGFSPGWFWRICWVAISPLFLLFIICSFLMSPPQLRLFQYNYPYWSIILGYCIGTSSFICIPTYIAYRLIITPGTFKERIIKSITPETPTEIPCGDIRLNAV

On to `CN(C)CCCN1c2ccccc2CCc2ccc(C#CCO)cc21`, for which the IC50 (commonly the concentration that gives 50% inhibition) in test [1] worked out at 0.06 µM. In addition, the Ki (usually the equilibrium dissociation constant of an inhibitor or competing ligand from its target) was determined as 0.15 µM in test [2], 0.035 µM in test [3] and 2.6 µM in test [4].

Consider `CN(C)CCCN1c2ccccc2CCc2ccc(C#CCOCc3cccc4ccccc34)cc21`, for which, in test [1], the 50% inhibitory concentration (IC50) worked out at 0.34 µM. Further, the Ki in test [2] turned out to be 0.59 µM; in test [3], 0.28 µM; in test [4], 5.4 µM.

As for `C#Cc1ccc2c(c1)N(CCCN(C)C)c1ccccc1CC2`, the half-maximal inhibitory concentration (IC50) in test [1] is 0.04 µM. For the same molecule, the Ki came to 0.22 µM in test [2], 0.027 µM in test [3] and 2.4 µM in test [4].

With `CN(C)CCCN1c2ccccc2CCc2ccc(C#CCOCCOCCOc3cccc4ccccc34)cc21`, the half-maximal inhibitory concentration (IC50) in test [1] is 0.42 µM. Moreover, the inhibitory constant (Ki) in test [2] stood at 6.5 µM; in test [3], 0.45 µM; in test [4], 6.4 µM.

Regarding `CN(C)CCCN1c2ccccc2CCc2ccc(C#CCOCCOc3cccc4ccccc34)cc21`, the half-inhibitory concentration (IC50) in test [1] was 4.8 µM. Further, the figures for the inhibitory constant (Ki) in test [2], in test [3] and in test [4] were 3.5 µM, 1.8 µM and 8 µM, respectively.

As for `CN(C)CCCN1c2ccccc2CCc2ccc(C#CCOCCCOc3cccc4ccccc34)cc21`, the IC50 in test [1] is 0.94 µM. The inhibition constant Ki in test [2] worked out at 3.5 µM; in test [3] it was 1.2 µM; in test [4], 27 µM.

In the case of `CN(C)CCCN1c2ccccc2CCc2ccc(C#CCOCCOc3ccc4ccccc4c3)cc21`, the IC50 in test [1] came out at 0.44 µM. Besides, the values for the Ki in test [2], in test [3] and in test [4] were 1.5 µM, 0.64 µM and 2 µM, respectively.

With `CN(C)CCCN1c2ccccc2CCc2ccc(C#CCOCCCN3c4ccccc4CCc4ccccc43)cc21`, the half-inhibitory concentration (IC50) in test [1] was 1.6 µM. Besides, the inhibition constant (Ki) amounted to 13 µM in test [2], 1.6 µM in test [3] and 16 µM in test [4].

With `CN(C)CCCN1c2ccccc2CCc2ccc(CCCOCCCOCCCN3c4ccccc4CCc4ccccc43)cc21`, in test [1], the IC50 was 0.84 µM. For the same molecule, the Ki was 5.9 µM in test [2], 0.64 µM in test [3] and 11 µM in test [4].

On to `CN(C)CCCN1c2ccccc2CCc2ccc(CCCOCCCN3c4ccccc4CCc4ccccc43)cc21`, for which the IC50 in test [1] came out at 0.27 µM. The figures for the Ki in test [2], in test [3] and in test [4] were 6.3 µM, 0.33 µM and 15 µM, respectively.

As for `CN(C)CCCN1c2ccccc2CCc2ccc(CCCOCc3cccc4ccccc34)cc21`, the IC50 in test [1] was found to be 0.61 µM. Besides, the Ki in test [2] amounted to 0.62 µM; in test [3], 0.29 µM; in test [4], 5 µM.

As to `CN(C)CCCN1c2ccccc2CCc2ccc(C#CCOCCOCCSc3cccc4ccccc34)cc21`, the IC50 in test [1] amounted to 0.56 µM. Further, the inhibitory constant (Ki) in test [2] is 2 µM; in test [3] it was 0.5 µM; in test [4], 19 µM.

For `CN(C)CCCN1c2ccccc2CCc2ccc(CCCOCCOCCc3cccc4ccccc34)cc21`, the IC50 in test [1] is 0.28 µM. The Ki worked out at 1 µM in test [2], 0.36 µM in test [3] and 6.7 µM in test [4].

`CN(C)CCCN1c2ccccc2CCc2ccc(CCCOCCCOc3cccc4ccccc34)cc21`: the IC50 in test [1] stood at 0.6 µM. Also, the inhibition constant Ki in test [2] was determined as 1.2 µM; in test [3], 0.62 µM; in test [4] it was 9.4 µM.

As to `CN(C)CCCN1c2ccccc2CCc2ccc(CCCOCCOc3cccc4ccccc34)cc21`, the half-inhibitory concentration (IC50) in test [1] came to 0.28 µM. In addition, the inhibition constant Ki in test [2] came to 0.6 µM; in test [3], 0.27 µM; in test [4] it was 2.7 µM.

As for `CN(C)CCCN1c2ccccc2CCc2ccc(C#CCOCCOCCc3cccc4ccccc34)cc21`, the 50% inhibitory concentration (IC50) in test [1] is 0.3 µM. Also, the Ki in test [2] came out at 1.1 µM; in test [3], 0.54 µM; in test [4], 5.2 µM.

For the molecule `CN(C)CCCN1c2ccccc2CCc2ccc(C#CCOCCCOCCCN3c4ccccc4CCc4ccccc43)cc21`, in test [1], the IC50 worked out at 4.1 µM. The Ki in test [2] was 11 µM; in test [3], 2.8 µM; in test [4], 10 µM.
